MT stabilizer = microtubule stabilization, imaging screen. HeLa tubulin immunostaining HCS, 24 h; share of cells brighter than vehicle mean+2SD. % tubulin-high responders, % at 10 µM. actives 0.83% (n = 200,000). AID 2205;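 active means plate Z-score above 3 for both tubulin-high and condensed-nucleus cell shares, with cell loss under 80%, at 10 µM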;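 further: anti alpha tubulin signal scored within the nucleus-defined area of each cell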
Hsp70 activator = switches on Hsp70 transcription. AID 1203. actives 0.04% (n = 200,000). HeLa Hsp70 promoter luciferase reporter, luminescence; scaled: vehicle 0, proteasome-inhibitor control 100%. activation, % at 10 µM;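 active means activation above the mean across all tested compounds plus 3 SD, cutoff set per campaign, cut at about 5.5% in these data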;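 further: 100% = MG132 at 30 µM as the positive control and 0% = DMSO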
b-catenin transl = modulators of beta-catenin nuclear translocation | actives 0.3% (n = 190,000) | AID 1665 | nuclear translocation activity, % at 5 µM | HeLa beta-catenin nuclear translocation, immunofluorescence imaging;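 active means nuclear translocation activity above 50% at 5 µM, with a well cell count of 50 or more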;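 further: per-cell ratio of nuclear to cytoplasmic median beta-catenin stain intensity; plate controls were DMSO negative control for no effect and GSK-3 inhibitor IX positive control for full effect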
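Test system: human HeLa cells, native beta-catenin. Compound dosing: 5 µM primary single dose, 0.1% DMSO, 0.02–20 µM confirmation series. Incubation: compound exposure 24 h at 37°C. Detection: beta-catenin immunostaining with DAPI counterstain, 20x imaging, 6 fields/well. Read-out basis: Nuclear/cytoplasmic beta-catenin signal ratio, % activation.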
Autophagy HCS = modulators of autophagy | actives 0.98% (n = 190,000) | calls only at 10 µM (by protocol) | MEF GFP-LC3 puncta imaging; test concentration mostly 10 µM;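 active means percentage of spot-positive cells more than 3 SD above its plate mean, without a fluorescence outlier flag or 80% toxicity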;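 further: spot-positive cell cutoff set from DMSO-treated cells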
Dynein transport = blocks dynein driven cargo transport along microtubules; 3617.4 mouse cells, GR-EGFP nuclear translocation imaging; test concentration mostly 20 µM; stimulated with dexamethasone, 1 µM; hits give low values; z-score, hits read low; actives 0.47% (n = 220,000); AID 1381;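 active means plate z-score of nuclear minus cytoplasmic receptor signal below a set negative limit, without overly bright fluorescence or cell loss, cut at about -3.5 in these data, passing the limit was not always enough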;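 further: z-score of nuclear minus cytoplasmic ring GR-EGFP intensity difference per well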
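Buffer or medium: tet-free medium with charcoal-stripped serum / Also added: dexamethasone agonist, 1.0 µM final, for 30 min / Timing: induction 48 h, compound 1 h, agonist 30 min / Measured by: high-content fluorescence imaging after fixation / Read-out: nuclear-to-cytoplasmic GR-EGFP distribution per well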
An asterisk follows results filed as active; i = inactive; nt = not tested or not shown; + = active, no number. This is a sample that favours compounds with a hit; in the whole collection about 2.1% have one here.

SMILES	MT stabilizer	Hsp70 activator	b-catenin transl	Autophagy HCS	Dynein transport
OCC1(Cc2cccc(F)c2)CCN(Cc2ccc3cccc(F)c3n2)CC1	1.7	-0.2	0.3	+	0.182
O=C(c1c[nH]c(C(=O)N2CCN(c3ccccc3F)CC2)c1)c1cccc(Cl)c1Cl	23.1*	-0.1	-0.5	i	-0.0199
Cn1nc(-c2ccc(Cl)cc2)nc2c(=O)n(C)c(=O)nc1-2	15.4*	-0.5	-0.7	i	-2.98
Cc1cccc(C)c1-n1c(C)cc(/C=N\Nc2ccc([N+](=O)[O-])cn2)c1C	1.0	-0.1	-17.4	+	0.185
COC(=O)c1cn(C(=O)c2ccccc2Cl)c2ccccc12	17.8*	-0.1	11.4	i	-0.465
CC(C)C(=O)NC(=S)Nc1ccc(S(=O)(=O)N(C)Cc2ccccc2)cc1	42.2*	-0.3	1.6	i	0.572
O=C(NC1CCN(C(=O)N2c3ccccc3Sc3ccccc32)CC1)c1ccco1	13.3*	-0.3	-4.8	+	1.13
Cc1cc(=O)nc2c3ccccc3n(CC(=O)Nc3ccccc3Br)n12	nt	nt	-0.1	nt	-1.08
COc1cccc(-c2cc(=O)c3cc(NC(=O)c4ccc(Cl)cc4)ccc3[nH]2)c1	25.7*	-0.5	-0.1	i	0.297
O=C(COc1cc(Cl)c(Cl)cc1Cl)N1CCN(c2ccccn2)CC1	2.1	-0.3	-0.3	i	0.559
CCOC(=O)c1[nH]c(C)c(C(=O)Nc2cc(OC)ccc2OC)c1C	26.5*	0.0	55.8*	i	0.52
CCC(=NCCc1c(C)[nH]c2ccc(C)cc12)C1=C(O)CC(c2ccccc2)CC1=O (stereo not drawn)	15.5*	-0.1	135.3*	i	0.49
COc1ccc(OC)c(C2C=C(c3ccc(C)c(C)c3)Nc3nnnn32)c1 (stereo not drawn)	nt	nt	17.2	nt	nt
COC(=O)c1cn(CCOc2ccccc2)c2ccccc12	6.3	-0.3	0.6	+	-0.569
CCCNC(=O)NS(=O)(=O)c1ccc(Cl)cc1	2.6	-0.2	-5.2	i	-0.0877
COc1ccc(/C=N/NC(=O)c2cccnc2)cc1CN1CCc2ccccc2C1	nt	nt	0.4	nt	0.0196
COc1ccc(NC(=O)CSc2nc3ccccc3c(=O)n2Cc2cccs2)c(OC)c1	4.5	-0.3	-3.9	i	-0.887
CCN(CC)c1ccc(NC2=C(Cl)C(=O)c3ccccc3C2=O)cc1	2.7	0.0	-1.0	i	-4.42*
CC(NC(=O)CN(c1cccc(C(F)(F)F)c1)S(=O)(=O)c1ccc(Cl)c([N+](=O)[O-])c1)c1ccccc1 (stereo not drawn)	2.6	-0.3	-0.8	i	-1.55
N#C/C(=C\c1cn(CCOc2ccccc2F)c2ccccc12)C(=O)NCc1cccs1	2.9	-0.1	0.6	+	-0.145
COC(=O)c1sc(-c2cccs2)cc1NC(=O)/C=C/C(=O)O	nt	nt	-1.0	nt	-1.41
CC1(C)OC(=O)C(=NNc2ccc(Br)cc2)C(=O)O1	3.5	0.2	-2.9	i	-0.656
Cc1ccc(C(=O)Nc2oc(-c3ccccc3)cc2C#N)cc1	1.1	-0.2	2.9	i	-0.779
CCCCNc1ncnc2c1cnn2-c1ccc(Cl)cc1	17.6*	0.2	47.8	i	-0.452
N#Cc1cc(-c2ccccc2)oc1NC(=O)c1ccccc1	44.0*	-0.3	-3.3	i	-1.42
SMILES	MT stabilizer	Hsp70 activator	b-catenin transl	Autophagy HCS	Dynein transport
CN(C)C(=O)CSc1cccc2cccnc12	2.9	0.2	nt	+	-0.341
Cc1cccc(Cl)c1NC(=S)NCCc1ccccn1	nt	nt	-0.8	nt	0.365
CCCCNc1ncnc2c1cnn2-c1ccccc1	31.9*	0.1	77.1*	i	-0.163
O=C(CCl)NC1CCCc2ccccc21 (stereo not drawn)	4.1	-0.1	2.2	i	-0.18
CCC(=O)c1ccc(OCC(=O)c2ccc3c(c2)NC(=O)CO3)cc1	nt	nt	0.2	nt	-0.648
CCCCCCOc1ccc(N2C(=O)CC(N(CCc3ccc(S(N)(=O)=O)cc3)C(C)=O)C2=O)cc1 (stereo not drawn)	3.1	-0.2	0.3	i	-1.27
COCCCN1C(=O)c2[nH]nc(-c3ccccc3O)c2C1c1ccc(Cl)cc1 (stereo not drawn)	44.2*	-0.1	-0.1	i	1.07
CCc1ccc(-c2cc(C(F)(F)F)n3nc(C(=O)Nc4c(C)nn(Cc5ccccc5C)c4C)cc3n2)s1	2.9	-0.5	1.8	+	0.986
COC(=O)Nc1ccc(S(=O)(=O)N2CCCc3ccccc32)cc1	19.3*	0.0	-1.1	+	-0.277
CC(/C=N/NC(=O)c1cc(-c2ccc(Cl)cc2)nc2ccccc12)=C\c1ccco1	13.6	2.8	234.9*	i	0.27
O=C(CCOc1ccc(F)cc1)Nc1nccs1	nt	nt	1.0	nt	0.393
Cc1[nH]c(=S)[nH]c(=O)c1Cc1ccc(OCC(C)C)cc1	14.8*	-0.1	11.3	i	-0.628
O=C(CCCOc1ccc(Cl)cc1Cl)N/N=C/c1ccccc1	4.3	-0.2	-1.9	i	1.09
CCOc1ccc(C2CC(=O)c3c([nH]c(C(=O)OC)c3C)C2)cc1OC (stereo not drawn)	1.0	0.1	1.8	i	-2.11
COC(=O)c1[nH]c2cc(OC)ccc2c1NC(=O)c1nonc1C	36.5*	-0.2	0.8	i	-0.229
Cc1c(C(=O)NC(=S)Nc2ccc3c4c(cccc24)CC3)cccc1[N+](=O)[O-]	6.1	-0.2	1.9	i	0.0291
Cn1cnc([N+](=O)[O-])c1SCC(O)CN1CCCCC1 (stereo not drawn)	7.4	-0.2	4.6	+	-1.46
O=C(OCCN1C(=O)c2cccc3c(N4CCOCC4)ccc(c23)C1=O)c1ccc(Cl)cc1	11.8	-0.5	12.7	i	0.013
CC(=O)N1CC=C2C(C#N)=C(N)C(C#N)(C#N)[C@H](c3ccoc3)[C@H]2C1	2.2	0.5	2.5	i	-0.642
COc1ccc(NC(=O)/C(C#N)=C/C=C/c2ccco2)cc1	23.6*	0.7	43.2	i	0.224
Cc1ccc(C)c(OCCn2cc(/C=C(\C#N)C(=O)NCc3cccs3)c3ccccc32)c1	3.4	-0.2	0.7	i	-0.424
C=CCN1CC(O)=C(c2ccccc2)C1=N	34.2*	-0.2	4.7	i	-0.591
Cc1ccc(NC(=O)/C(C#N)=C(\N)C(Cl)(Cl)Cl)nc1	2.6	0.0	1.7	+	-3.44
Cc1cc(O)c2/c(=N\N)c(-c3csc(C)n3)coc2c1	nt	nt	-0.5	nt	-0.305
N#CC(c1cccc(Cl)c1)c1ccc2c(C(F)(F)F)cc(C(F)(F)F)nc2n1 (stereo not drawn)	3.3	0.1	0.5	+	0.526
Cc1cccc(N2CCN(Cc3cn(C)nc3-c3ccccc3F)CC2)n1	33.6*	-0.1	102.7*	i	0.296
COc1ccccc1N1C(=O)C2C(C(=O)c3ccccc3)=NN(c3ccccc3OC)C2C1=O (stereo not drawn)	nt	nt	0.3	nt	1.1
O=C(C1=C(O)C(=O)N(c2ncccn2)C1c1ccc(F)cc1)c1ccco1 (stereo not drawn)	nt	nt	-0.4	nt	-0.238
